CCR6 antag: CCR6 (human) receptor antagonism | P51684 | CHO-K1 CCR6 PathHunter beta-arrestin, luminescence, CCL20-stimulated | inhibition, % at 20 µM | 340,000 compounds, 0.49% hits;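 active means compounds whose inhibition of the agonist-driven luminescence signal at 20 µM reaches about 50%, limit read from the data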;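 further: cells stimulated with CCL20 at 14 nM final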
EBI2 antag: antagonists of human EBI2 receptor | AID 651636 | EBI2 beta-arrestin recruitment, luminescence, 7a,25-OHC stimulated | P32249 | inhibition, % at 5 µM | 360,000 compounds, 0.81% hits; in the data active means inhibition above about 38%;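 further: enzyme fragment complementation signal reports receptor beta-arrestin coupling in cells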
hiPSC survival: increases survival of single human iPS cells; survival enhancement, % at 20 µM; 360,000 compounds, 0.044% hits; AID 602274; hiPSC single-cell survival, ATPlite luminescence; 100% = ROCK inhibitor wells, 0% = DMSO; in the data active means survival enhancement above about 18%;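 further: cells exposed to compounds for 16 hours before the ATP read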
APJ antagonist: blocks the human apelin receptor APJ. 330,000 compounds, 0.32% hits. CHO-K1 APJ beta-arrestin complementation, luminescence. AID 2521. inhibition, % at 20 µM;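 active means inhibition above about 40% at 20 µM, limit read from the data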;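 further: cells challenged with 10 nM apelin-13 agonist together with compound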
Target sequence (P35414 whole entry, looked up): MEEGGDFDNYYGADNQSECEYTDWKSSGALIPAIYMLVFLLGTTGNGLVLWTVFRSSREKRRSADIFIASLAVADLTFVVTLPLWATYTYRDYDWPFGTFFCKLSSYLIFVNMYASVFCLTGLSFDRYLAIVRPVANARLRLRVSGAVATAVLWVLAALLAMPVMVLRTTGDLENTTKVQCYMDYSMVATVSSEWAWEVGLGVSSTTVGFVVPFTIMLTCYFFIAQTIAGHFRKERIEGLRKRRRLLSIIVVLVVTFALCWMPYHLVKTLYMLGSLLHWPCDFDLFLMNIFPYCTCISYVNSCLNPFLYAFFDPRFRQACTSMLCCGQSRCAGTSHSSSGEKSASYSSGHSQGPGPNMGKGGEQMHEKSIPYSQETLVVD
CXCR6 block: inhibitors of human CXCR6 receptor; CHO-K1 PathHunter CXCR6 beta-arrestin, luminescence; inhibition, % at 20 µM; 360,000 compounds, 0.36% hits; AID 602244; in the data active means inhibition above about 34%, passing the limit was not always enough;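 further: antagonist mode with CXCL16 agonist at 10 nM final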
APJ agonist: activates the human apelin receptor APJ; CHO-K1 APJ PathHunter beta-arrestin, luminescence; 0% DMSO wells, 100% apelin; 330,000 compounds, 0.11% hits; AID 2520; activation, % at 20 µM; P35414;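 active means activation more than six SD over the plate average, tested at 20 µM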
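Test system: CHO-K1 APJ beta-arrestin complementation cell line. Amount: cell density 1000 per well. Controls: DMSO negative, 10 nM Apelin-13 positive. Signal: luminescent beta-gal fragment complementation, chemiluminescent substrate. Read-out basis: agonist-driven arrestin binding to APJ. Timing: compound stimulation 90 min at 25 °C, detection 60 min.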
EBI2 antag conf: confirmation of human EBI2 receptor antagonists; shares compounds with EBI2 antag; inhibition, % at 5 µM; 2,400 compounds, 29% hits; AID 651997; EBI2 beta-arrestin luminescence, 7a,25-OHC antagonism;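 active means inhibition of at least 50%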
EBI2 ag: activates EBI2, counter-screen for EBI2 antagonists; shares compounds with EBI2 antag; 2,400 tested, under 10 active; AID 652000; EBI2-expressing cells, agonist mode, luminescence, 60 min; 0% vehicle, 100% 7α,25-dihydroxycholesterol control; activation, % at 5 µM;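 active means activation of at least 50%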
bGal cs: inhibits E. coli beta-galactosidase, counter-screen for EBI2 antagonists; purified beta-galactosidase, luminescent Galacton Star, 15 min; shares compounds with EBI2 antag; AID 652176; 2,400 compounds, 1% hits; inhibition, % at 5 µM;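 active means replicate-average signal at least 3 plate SD below neutral wells, shown as high inhibition, flagging enzyme-inhibiting false positives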;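 further: higher means stronger loss of beta-gal luminescence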
Large screens that a line does not name were inactive (follow-up assays come after a bar, where shown). Shown are actives, neighbours in structure and some others; about 1.5% of the full set was active somewhere.

COc1cccc(N2CCN(C(=O)c3cc4c(s3)-c3ccccc3OC4)CC2)c1	none
COc1cc(F)c(C2=CC(=O)C[C@H](c3ccc(Cl)cc3)C2)cc1F	EBI2 antag 57.9 | EBI2 antag conf inactive | EBI2 ag inactive | bGal cs inactive
Cc1cc(C)c(NC(=O)CSCc2c(C)noc2C)c(Cl)c1	none
CCOc1ccc(/C=C2\SC(N3CCCCC3)=NC2=O)cc1	EBI2 antag 74.0 | EBI2 antag conf 50.4 | EBI2 ag inactive | bGal cs inactive
CCc1ccc2oc(C(=O)N3CCN(c4ccc(OC)cc4)CC3)cc(=O)c2c1	EBI2 antag 91 | EBI2 antag conf 83 | EBI2 ag inactive | bGal cs inactive
CCN(C(=O)COC(=O)c1ccc(O)cc1O)c1c(N)n(Cc2ccccc2)c(=O)[nH]c1=O	none
CC1(C)CC(=O)C(=Cc2cn(-c3ccccc3)nc2-c2ccccc2)C(=O)C1	none
COc1ccc(N2CCN(c3oc(COc4ccccc4Cl)nc3C#N)CC2)cc1	none
NC(=O)C1CCN(C(=O)c2cc3ccccc3cc2O)CC1	none
O=C(NC1CC1)C1CCN(S(=O)(=O)c2cc([N+](=O)[O-])ccc2Cl)CC1	none
Fc1ccc(/C=C\c2nccc3c2[nH]c2ccccc23)cc1	EBI2 antag 49 | EBI2 antag conf inactive | EBI2 ag inactive | bGal cs inactive
CCCCn1nnnc1C(c1cc2ccccc2o1)N1CCN(c2ncccc2C#N)CC1 (stereo not drawn)	EBI2 antag 48 (no result: CCR6 antag, APJ antagonist, APJ agonist) | EBI2 antag conf inactive | EBI2 ag inactive | bGal cs inactive
CCOc1ccc(NC(=S)Nc2ccc(OC(F)(F)F)cc2)cc1	EBI2 antag 76 | EBI2 antag conf 53 | EBI2 ag inactive | bGal cs inactive
O=C(C1CC(=O)N(c2ccc3c(c2)OCCO3)C1)N1CCN(S(=O)(=O)c2cccc(F)c2)CC1 (stereo not drawn)	none (no result: APJ antagonist, APJ agonist)
CN(CC(=O)Nc1cccc(F)c1)C(=O)c1cc([N+](=O)[O-])ccc1N1CCCCC1	none
CCOC(=O)N1CCN(C(=O)c2cc3c(s2)-c2ccccc2OC3)CC1	EBI2 antag 82.3 | EBI2 antag conf 73.7 | EBI2 ag inactive | bGal cs inactive
N#Cc1nc(COc2ccc(Br)cc2)oc1N1CCN(Cc2ccccc2)CC1	EBI2 antag 43.1 (no result: APJ antagonist, APJ agonist) | EBI2 antag conf inactive | EBI2 ag inactive | bGal cs inactive
O=C(NC(c1ccc(F)cc1)c1ccc2ccccc2n1)C1CCN(CCOc2ccc(F)cc2)CC1 (stereo not drawn)	none (no result: CCR6 antag, APJ antagonist, APJ agonist)
COc1ccc(-c2nn(-c3ccccc3)cc2CNC[C@H]2O[C@@H](n3cnc(C(N)=O)n3)[C@H](O)[C@@H]2O)cc1	none (no result: APJ antagonist, APJ agonist)
S=C1NC[C@H](c2ccccc2)N1CCCCC1CCCCC1	EBI2 antag 46 | EBI2 antag conf inactive | EBI2 ag inactive | bGal cs inactive
CN(C)S(=O)(=O)c1cccc(NC(=O)COC(=O)c2cccnc2Cl)c1	none
CCOc1ccc(C(=O)NC(=S)Nc2ccccc2N2CCCCC2)cc1[N+](=O)[O-]	none
Cc1ccc(-c2nnc(N3CCN(C(=O)COc4cccc(C)c4)CC3)c3ccccc23)cc1	EBI2 antag 63.1 | EBI2 antag conf inactive | EBI2 ag inactive | bGal cs inactive
O=[N+]([O-])c1ccc(NN=Cc2cc(Br)ccc2O)nc1	CCR6 antag 67, EBI2 antag 59 (no result: APJ antagonist, APJ agonist) | EBI2 antag conf inactive | EBI2 ag inactive | bGal cs inactive
Cc1nc2ccccn2c1-c1csc(Nc2cccc(O)c2)n1	none (no result: APJ antagonist, APJ agonist)
COc1ccc(-c2cc3nc(-c4ccccc4)cc(N4CCC(O)CC4)n3n2)cc1	EBI2 antag 64 | EBI2 antag conf 56 | EBI2 ag inactive | bGal cs inactive
O=C1OC(c2ccccc2)Cc2cc(C(=O)N3CCN(c4ccc(F)cc4)CC3)ccc21 (stereo not drawn)	EBI2 antag 90.0 | EBI2 antag conf 58.1 | EBI2 ag inactive | bGal cs inactive
CC1CCN(C(=O)COC(=O)Cn2cnc3ccccc32)CC1	none
COc1cc(/C=N/NC(=O)COc2ccc(Cl)cc2)ccc1OS(=O)(=O)c1ccc(C)cc1	EBI2 antag 42 | EBI2 antag conf inactive | EBI2 ag inactive | bGal cs inactive
Cc1cc(NC(=O)c2ccc3c(c2)C(=O)N(Cc2ccccc2)C3=O)no1	EBI2 antag 47.2 | EBI2 antag conf inactive | EBI2 ag inactive | bGal cs inactive
COc1ccc(S(=O)(=O)N2CCCCC2)cc1NC(=O)c1c(F)cccc1Cl	none
COc1ccc(N2C(=O)CC(Cc3ccc(Br)cc3)C2=O)cc1 (stereo not drawn)	none
COc1ccccc1N1CCN(C(=O)c2ccc(-c3ccccc3)cc2)CC1	EBI2 antag 74 | EBI2 antag conf inactive | EBI2 ag inactive | bGal cs inactive
CCc1ccc(/C=C\C(=O)N2CCCC2)cc1	EBI2 antag 47 | EBI2 antag conf inactive | EBI2 ag inactive | bGal cs inactive
CCOc1ccc(NC(=S)Nc2cc(OC)c(Cl)cc2OC)cc1	EBI2 antag 65 | EBI2 antag conf inactive | EBI2 ag inactive | bGal cs inactive
CNC(=O)/C(C#N)=C/c1ccc(-c2nc3ccccc3s2)o1	EBI2 antag 53 | EBI2 antag conf inactive | EBI2 ag inactive | bGal cs inactive
COc1ccccc1N1CCN(C(=O)/C=C/c2ccc(C)cc2)CC1	EBI2 antag 93 | EBI2 antag conf 85 | EBI2 ag inactive | bGal cs inactive
COc1ccc(Cn2c(=O)[nH]c3cc(C(=O)N4CCN(Cc5ccccc5)CC4)ccc3c2=O)cc1	none
Cc1ccc(N/C=C(\C#N)c2ccc(OCCCF)cc2)cc1	EBI2 antag 81.3 | EBI2 antag conf 52.2 | EBI2 ag inactive | bGal cs inactive
COC(=O)c1ccc(Oc2ccc(C(F)(F)F)cn2)cc1	EBI2 antag 43.5 | EBI2 antag conf inactive | EBI2 ag inactive | bGal cs inactive
O=C1N=C(N2CCCCC2)S/C1=C\c1ccc(Br)cc1	EBI2 antag 86.7 | EBI2 antag conf 58.0 | EBI2 ag inactive | bGal cs inactive
CCOC(=O)C1(Cc2cccc(Cl)c2)CCCN(C(=O)c2ccc(COC)s2)C1 (stereo not drawn)	none
CCOC(=O)N1CCN(C(=O)c2cc3c(=O)[nH]c4ccccc4c3s2)CC1	EBI2 antag 77.0 | EBI2 antag conf 70.0 | EBI2 ag inactive | bGal cs inactive

Assay outcomes (PubChem)
